# Laboratory results reported in ChEMBL document CHEMBL4513216, “Probing the Open Global Health Chemical Diversity Library for Multistage-Active Starting Points for Next-Generation Antimalarials” (ACS Infect Dis, 2020).
# Assay: Toxicity liver stage against HepG2, at 10uM
# Format: cell-based
# Set-up: test concentration 10 uM, cell line HepG2-A16-CD81EGFP
# Settings: human, HepG2-A16-CD81EGFP cells; read-out: INHIBITION
# Summary of the method: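 Uninfected HepG2-A16-CD81EGFP cells, 3 × 10^3 per well, 1536-well, plated on prespotted compound at 10 μM final, parasite-free screening media added to match infected plates; puromycin 10 μM positive, DMSO 0.5% negative; run in parallel with 48 h PbLuc assay at 37 °C, 5% CO2; viability by CellTiter-Glo luminescence, normalized to controls.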
row,SMILES,cytotoxicity at 10 µM [%]
1,CCC1(C)Cc2ccccc2-c2nc(NCCO)nc(O)c21 (stereo unspecified),4.1
2,CC(C)(C)c1coc([C@@H]2COCCN2Cc2ncc[nH]2)n1,2.61
3,CC(=O)N1CC=C(n2c(=O)[nH]c3ccccc32)CC1,1.73
4,Cc1cc(=O)[nH]c(-n2nc(-c3cccs3)cc2N)n1,4.57
5,CC(C)CN1C[C@@H]2C(=O)NC3(CCN(C(=O)c4cccnc4)CC3)[C@@H]2C1,5.53
6,O=C(c1cc(F)cc(F)c1)N1C[C@H]2CNC[C@H]2C1,2.91
7,Cc1noc(C)c1CN1CCOC2(CCCN(c3ccccn3)C2)C1 (stereo unspecified),11.6
8,O=C(NC1CC1)[C@H]1CC[C@@H]2[C@@H](CCN2Cc2ccsc2)O1,1.42
9,Cn1nnc2c1C(COCC1CC1)CN(C(=O)Cc1cccs1)C2 (stereo unspecified),3.88
10,CC(C)N(C)[C@@H]1CCN(C(=O)[C@H]2CCCO2)[C@H]1Cc1cnn(C)c1,0.428
11,CN(Cc1cn2c(n1)CN(C(N)=O)CC2)Cc1ccco1,-5.67
12,COc1ccc(C2=C(C)C(N3CCc4ccccc4C3)=NS2(=O)=O)cc1,-6.34
13,CN(C)S(=O)(=O)N1CCC(Oc2cnccn2)CC1,1.65
14,CSc1ncn(-c2nc(N(C)C)nc(N(C)C)n2)n1,-3.54
15,Cc1ccc(NC(=O)C(C)n2ccc(C(F)(F)F)n2)nc1 (stereo unspecified),9.6
16,Cc1nn(C)c(C)c1CN1CCNCC1,4.68
17,CCn1cc(Cl)c(C(=O)Nc2ccc3c(c2)C(C)(C)C(=O)N3C)n1,9.21
18,Cc1cc(=O)n(CC(=O)NCC2CCCO2)c(-c2ccccc2)n1 (stereo unspecified),-14.6
19,COc1ccc(OCCc2nnc(NC(C)=O)s2)cc1,0.0869
20,Nc1nccc(C2CN(Cc3ccc(-c4ccccc4C(=O)O)o3)C2)n1,5
21,O=C(O)c1cccc(CN2CCCC(c3ccn[nH]3)C2)c1 (stereo unspecified),3.98
22,O=C(CC1CCN(c2cccnn2)CC1)Nc1cccnc1,3.72
23,CN1CCN(C(=O)c2ccccc2)CC(Cc2cc(N(C)C)ncn2)C1 (stereo unspecified),2

row,SMILES,cytotoxicity at 10 µM [%]
1,COCC(=O)N1C[C@@H](c2cccc(F)c2)[C@H]2[C@H]1CCCCCN2C(C)=O,4.22
2,Cc1nn(C)c(C)c1-c1cnc(CC2CCNCC2)cn1,-13.7
3,CC(C)N1CCCC(CNC(=O)Cc2csc(-c3cccnc3)n2)C1 (stereo unspecified),-51.5
4,Cn1cc(S(=O)(=O)N2CCCC(Cn3cncn3)C2)cn1 (stereo unspecified),2
5,CSCC(=O)NC(Cc1ccc(C)cc1)c1ccccn1 (stereo unspecified),1.23
6,CCCN1CCC(NCc2cccc(CN3CCOC(C)C3)c2)CC1 (stereo unspecified),-13
7,CN(C)c1ncccc1NC(=O)COCC1CC1,-4.69
8,CCC(=O)N(c1ccc(C(=O)OC)cc1C)C(C)C,0.814
9,Cc1csc(C2(NCCC(=O)N3CCOCC3)CCCC2)n1,-11.4
10,CN1CCN(C2CCN(C(C(N)=O)c3ccccc3)CC2)C1=O (stereo unspecified),-4.29
11,Cc1ccc(CNC(=O)N2CCN(C(C)c3cccnc3)CC2)cn1 (stereo unspecified),-2.11
12,COc1cc(CNC(=O)Nc2nnc(C(F)(F)F)s2)ccc1O,-2.83
13,CCOC(=O)c1ccc(CNC(=O)c2ccncc2Cl)o1,6.93
14,Cc1cc(C(=O)N(C)C(C)CC(C)C)on1 (stereo unspecified),-4.6
15,CNC(=O)CSC(C)c1ccc(Br)cc1 (stereo unspecified),-5.71
16,CC(NC(=O)C1=NN(C)C(=O)CC1)c1ccc(Cl)cc1 (stereo unspecified),-20.7
17,COC(C)C(=O)Nc1cc(C(=O)N2CCSCC2)ccc1C (stereo unspecified),6.83
18,CS(=O)(=O)NC1CCCN(C(=O)Nc2cccnc2N2CCCC2)C1 (stereo unspecified),-131
19,CC(C)c1nnc2n1CCN(C(=O)c1cn(-c3ccccc3)nn1)C2,-144
20,N#Cc1ccc(N2CCC(NS(=O)(=O)c3cccs3)CC2)c(F)c1,20.5
21,Cc1cc(C)n(CC2CCCCN2C(=O)c2ccc3[nH]nnc3c2)n1 (stereo unspecified),2.52
22,COc1c(C2CCCN2C(=O)c2cc(C3CC3)on2)c(C)nn1C (stereo unspecified),-2.87
23,Cc1ccc(N2CCCC(NC(=O)C(C)(C)C#N)C2=O)cc1 (stereo unspecified),-2.42

row,SMILES,cytotoxicity at 10 µM [%]
1,Cc1ccc(S(=O)(=O)NC(=O)C2(c3ccccc3)CCC2)c(C)c1,13.5
2,Cc1ccc(S(=O)(=O)N(CCO)C2CC2)cc1N(C)C,-8.91
3,CC(C)C(Sc1ccccc1)C(=O)N(C)Cc1nnc2n1CCC2 (stereo unspecified),-12.5
4,Cn1ncnc1NCc1ccc(Br)cc1,-11.9
5,CC(=O)N1CCN(C(=O)CCc2cc(Br)cs2)CC1,-9.74
6,COC(=O)N1CCCN(C(=O)NC2CCc3ccccc3C2)CC1 (stereo unspecified),-1.14
7,O=C(COc1cccc(Br)c1)N1CCN(c2nccs2)CC1,-1.53
8,Cc1ncsc1C(=O)N1CCCC(c2noc(C(C)C)n2)C1 (stereo unspecified),-2.04
9,COCCN(Cc1ccc(F)cc1Cl)C(=O)c1ccncc1,-5.69
10,COCc1cncc2c1CCN(C(=O)c1cscn1)C2,-104
11,CC(C)CN1C[C@@H]2CN(c3cnccn3)C[C@@H]2C1=O,-91.6
12,CS(=O)(=O)NC[C@]12COC[C@H]1CN(C(=O)N1CCCC1)C2,-109
13,Cc1nccc(NCc2cc3n(n2)CCCN(C(=O)C2CCC2)C3)n1,-128
14,Cn1cc(CN(C(=O)c2ccc(O)c(Cl)c2)C2CC2)cn1,5.17
15,OCC1(O)CCCN(Cc2nnc(-c3ccccc3)o2)CC1 (stereo unspecified),-3.69
16,O=C(O)c1ccnc(-c2ccnc(COc3ccc(Cl)cc3)n2)c1,-6.67
17,Cc1ncsc1C(=O)N[C@@H](Cc1ccccc1)C(N)=O,-44.9
18,CN1CCCC2(CCN(C(=O)Cn3ncc4ccccc4c3=O)C2)C1=O (stereo unspecified),1.57
19,CC(Nc1nccc(CCC(F)(F)F)n1)c1nc(-c2ccccn2)no1 (stereo unspecified),-6.43
20,COc1cccc(S(=O)(=O)N2C[C@@H](N(C)C)[C@H](C(C)C)C2)c1,-51.2
21,COCC1(NC(=O)C(c2ccc(F)cc2)N(C)C)CCCC1 (stereo unspecified),-44.9
22,CC(C)N1CCC(N2CCCC(C(=O)NCC3(O)CCCCC3)C2)CC1 (stereo unspecified),2.59
23,c1nc(N2CCCC2)ncc1CN1CCCC(CN2CCCCC2)C1 (stereo unspecified),-5.45

row,SMILES,cytotoxicity at 10 µM [%]
1,COCCn1ccnc1C1CCCN(c2cnccn2)C1 (stereo unspecified),3.23
2,CCCn1cc(C(=O)NC(C(=O)O)c2ccccc2C(F)(F)F)c(C)n1 (stereo unspecified),-50.2
3,O=C(NCCCn1cccn1)C1CCC(=O)N(CC2CCCCC2)C1 (stereo unspecified),-0.312
4,O=C1CC2(CCN(Cc3ccc(-c4ccccc4)s3)C2)C(=O)N1 (stereo unspecified),-0.745
5,Cc1cc(CN2CC3(CCN(C(=O)C4CC4)CC3)CC2C(=O)O)oc1C (stereo unspecified),1.1
6,CC(C)c1cc(N2CCCC3(CCN(C)C3)C2)ncn1 (stereo unspecified),-7.36
7,NC(=O)CN1CC2(CCC1=O)CCN(Cc1cc(F)ccc1Cl)CC2,18.6
8,CC(C)N1CCC(Cc2cc(-c3cccc(C(=O)O)c3)ncn2)C1 (stereo unspecified),3.01
9,C[C@]1(O)CCN(Cc2cncs2)C[C@@H]1Oc1cccc(F)c1,6.06
10,CC(C)c1nc(C2CCCN2Cc2ccon2)no1 (stereo unspecified),-3.5
11,Cc1cccc(C(=O)NCc2ccccc2)n1,-4.83
12,CC(C)C(Sc1nnnn1C1CC1)C(=O)NCc1ccccc1 (stereo unspecified),-3.46
13,Cc1oc(C(=O)O)cc1S(=O)(=O)Nc1cc(F)ccc1F,-7.66
14,Cc1ncc2c(n1)CN(Cc1nc(-c3ccsc3)no1)CC2,-1.33
15,CC1CN(CC(=O)N2CCOCC2)CCN1Cc1nccn1C (stereo unspecified),-15.6
16,CC(Cc1ccco1)NC(=O)Nc1ccc(N2CCCC2)nc1 (stereo unspecified),-3.31
17,Cc1ccc(-c2nc(CN3CCCCC3Cn3cncn3)no2)cc1 (stereo unspecified),-0.403
18,COc1cccc(C(=O)N2CCC(Nc3ccc(C)nn3)CC2)c1,-2.24
19,Cn1ncc2c(NCC3CCCN3c3cccnn3)ncnc21 (stereo unspecified),-11.9
20,CC(C)c1nc(CN2CCN(CC(O)c3ccccc3)CC2)no1 (stereo unspecified),-3.6
21,O=C(c1cnc(-c2cccs2)s1)N1CCCC(n2ccnc2)C1 (stereo unspecified),-12.8
22,COc1c(CNC2CCc3cc(C)ccc32)c(C)nn1C (stereo unspecified),-0.0225
23,O=C(c1ccc2c(c1)COC2)N1CCCN(Cc2cscn2)CC1,0.0102

row,SMILES,cytotoxicity at 10 µM [%]
1,Cn1ccnc1CN1CCN(CC(O)c2cc(F)ccc2F)CC1 (stereo unspecified),-13.8
2,O=C(CCc1ccccn1)N1CCCN(C(=O)CC2CCCC2)CC1,-0.546
3,CCOc1ccc(CC(CNC(=O)c2ccc(C)s2)C(N)=O)cc1 (stereo unspecified),-3.85
4,Cc1cnc(CN2CCOC(CN(C)c3cccnn3)C2)cn1 (stereo unspecified),3.64
5,Cc1cc(C(=O)N2CCC(Nc3cccnn3)CC2)no1,-0.0225
6,Cc1nn(C)c(C)c1C1CCCN1Cc1nc(C2CC2)no1 (stereo unspecified),-6.68
7,CCc1nc(CN(C)C2CCN(CCS(C)(=O)=O)C2)no1 (stereo unspecified),4.45
8,COc1cc(C(=O)N2CCCS2(=O)=O)cc(Cl)c1OC,2.31
9,CCc1nc(C2CCCN(C(=O)c3ccc4[nH]nnc4c3)C2)no1 (stereo unspecified),2.67
10,OCC1CCC2(CC1)CN(Cc1ccccn1)Cc1ccccc1O2 (stereo unspecified),5.35
11,CC(C)N(C)Cc1cnc2n1CCN(Cc1ccsc1)C2,1.96
12,c1cc(CN2CCc3ncc(CN4CCCCC4)n3CC2)cs1,-5.21
13,O=C1[C@@H]2CN(Cc3ccccn3)C[C@H]2CCN1c1cncnc1,-115
14,CC(C)Nc1nc2c(cc1C(=O)O)CCN(Cc1ccsc1)CC2,0.676
15,COc1ccc(CN2CCC3(CC(=O)N(c4cccc(F)c4)C3)C2)cc1 (stereo unspecified),-137
16,O=C(NCC1CCOCC1)[C@@H]1C[C@@H]2[C@@H](CCN2Cc2nccs2)O1,0.11
17,COCC1CN(Cc2ccc(C)s2)Cc2nnn(C)c21 (stereo unspecified),5.17
18,CN(C)[C@@H]1CCN(C(=O)NC2CCCC2)[C@H]1Cc1cnn(C)c1,-0.336
19,NC(=O)NCC(=O)N1C[C@@H]2CC[C@H]1CN(C1Cc3ccccc3C1)C2,15.3
